Measurements from PubChem BioAssay AID2541 (The Scripps Research Institute Molecular Screening Center, 2010).
The source made the active and inactive calls.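 The calls were made as follows: active = inhibition of at least 50%; inactive = inhibition below 50%.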

Target: NADPH oxidase 1 (Homo sapiens) (UniProt Q9Y5S8)
Test: NOX1 inhibitors in colonic epithelial cells, confirmation, luminescence, HT29 cells (AID 2541)
Details: luminol ROS chemiluminescence, 1 h, at 3.3 µM, stronger effect = higher value
Method in brief: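 material = HT29 colon epithelial cell line with endogenous NOX1 | incubation = 1 h compound pre-incubation before luminol/HRP addition | measured by = luminol chemiluminescence of intracellular ROS | read-out = % inhibition of luminescence | repeats = triplicate wells per compound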

Sequence of NADPH oxidase 1 (Homo sapiens) (Q9Y5S8 whole entry, looked up): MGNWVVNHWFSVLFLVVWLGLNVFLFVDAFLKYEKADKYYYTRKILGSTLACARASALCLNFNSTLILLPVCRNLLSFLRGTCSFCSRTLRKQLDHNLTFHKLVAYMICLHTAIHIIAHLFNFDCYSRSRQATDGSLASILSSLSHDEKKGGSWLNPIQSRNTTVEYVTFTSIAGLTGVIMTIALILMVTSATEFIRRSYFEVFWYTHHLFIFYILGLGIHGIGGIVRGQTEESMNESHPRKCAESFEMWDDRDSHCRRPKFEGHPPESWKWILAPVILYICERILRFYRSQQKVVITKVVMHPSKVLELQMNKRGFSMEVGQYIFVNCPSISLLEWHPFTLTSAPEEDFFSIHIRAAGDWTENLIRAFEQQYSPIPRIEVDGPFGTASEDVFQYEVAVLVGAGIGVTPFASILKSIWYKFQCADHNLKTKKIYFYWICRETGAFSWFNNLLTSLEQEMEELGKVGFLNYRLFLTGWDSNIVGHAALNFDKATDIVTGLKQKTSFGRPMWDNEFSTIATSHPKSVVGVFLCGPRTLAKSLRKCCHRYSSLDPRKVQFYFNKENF

Compound: O=C(N/N=C/c1ccc(O)cc1)N/N=C/c1ccc(O)cc1
- inhibition: 76.7%

Compound: Cc1cc(C(=O)NNc2cc(Cl)ccc2Cl)no1
- inhibition: 108%

Compound: O=C1c2ccccc2C(=O)N1CNc1ccc(N2CCOCC2)cc1
- inhibition: 11.1% (inactive)

Compound: CCC(=O)Nc1ccc2c(c1)N(CC)C(C)(C)CC2C (stereo unspecified)
- inhibition: 65.4%

Compound: CCOC(=O)C(=CNNc1ccnc2cc(Cl)ccc12)C(=O)OCC
- inhibition: 87.5%

Compound: O=C(Oc1ccccc1N1CCCCC1)c1sc2ccccc2c1Cl
- inhibition: 84.3%

Compound: Cn1ncc(C(=O)NC(=O)Nc2ccc(F)cc2)c1[N+](=O)[O-]
- inhibition: 6.3% (inactive)

Compound: CN(C)c1ccc(/C=N/Nc2c(Cl)cncc2Cl)cc1
- inhibition: 73.6%

Compound: CC[n+]1c(C)csc1Nc1ccc(N2CC(C)OC(C)C2)cc1 (stereo unspecified)
- inhibition: 89.3%

Compound: Cn1cnc(S(=O)(=O)Nc2ccc(N3CCCCC3)cc2)c1
- inhibition: 77.2%

Compound: CC(C)C(=O)NNc1nc2c(c(=O)n(C)c(=O)n2C)n1Cc1ccc(Cl)cc1
- inhibition: 76.1%

Compound: CC(C)(C)c1csc(NNC(=O)c2ccc(Cl)cc2)n1
- inhibition: 81.8%

Compound: CCN(CC)c1ccc(NC(=O)c2c(F)cccc2F)c(N(CC)CC)n1
- inhibition: 37.1% (inactive)

Compound: CCC(CO)Nc1nc2c([nH]1)c(=O)n(C)c(=O)n2C (stereo unspecified)
- inhibition: -32.2% (inactive)

Compound: CC(=O)Oc1ccc(OC(C)=O)c2c1[C@@H]1C=C[C@H]2CC1
- inhibition: 75.9%

Compound: O=c1[nH]c2ccsc2c(=O)n1CCO
- inhibition: 95.7%

Compound: O=S(=O)(Nc1ccc(N2CCCCC2)cc1)c1ccccc1
- inhibition: 85.4%

Compound: Cc1nc(C(F)(F)F)c(C(=O)NNc2ncc(C(F)(F)F)cc2Cl)s1
- inhibition: 101%

Compound: COc1cc(-c2nc(-c3ccccc3)c(-c3ccccc3)[nH]2)ccc1O
- inhibition: 84.1%

Compound: CC1(C)CC(Nc2ccc(Nc3ccccc3)cc2)CC(C)(C)N1
- inhibition: 61.5%

Compound: O=c1[nH]nc(N2CCSCC2)[nH]1
- inhibition: 96.6%

Compound: Cc1ccc(SC#N)c(N)n1
- inhibition: 63.2%

Compound: O=C1C=CC(=O)N1CCc1ccccc1
- inhibition: 11.1% (inactive)

Compound: Cc1noc(C)c1C(=O)Nc1ccc(N2CCOCC2)nc1N1CCOCC1
- inhibition: 97.5%

Compound: O=C1C=C(I)C(=O)C=C1I
- inhibition: 60.4%

Compound: O=c1c2c(-c3ccc([N+](=O)[O-])cc3)onc2n(-c2ccccc2)c(=O)n1-c1ccccc1
- inhibition: 29% (inactive)

Compound: Cc1oc(-c2ccc(Cl)cc2)cc1C(=O)O/N=C(\N)Cc1nc2cccnc2n1C1CC1
- inhibition: -17.1% (inactive)

Compound: Nc1nc2[nH]c(=S)[nH]c2c(=O)[nH]1
- inhibition: 29.6% (inactive)

Compound: Cc1cc(Br)c(NC(=S)NNc2ccccc2)c(Br)c1
- inhibition: 76.9%

Compound: CCC(=O)N1c2cc(Cl)ccc2-n2c(nn(C(=O)CC)c2=O)N1C(=O)CC
- inhibition: 81.7%

Compound: Cn1nc(-c2ccccc2)c(O)c(N=Nc2ccccc2)c1=O
- inhibition: 88.9%

Compound: NS(=O)(=O)c1ccc(NNC(=O)c2c(F)cccc2Cl)cc1
- inhibition: 74.3%

Compound: Cc1csc2ncnc(NNS(=O)(=O)c3cc(C(F)(F)F)cc(C(F)(F)F)c3)c12
- inhibition: 81.6%

Compound: O=C(Oc1ccccc1N1CCOCC1)c1cccs1
- inhibition: 87.8%

Compound: CC1CN(c2ccc(NC(=S)NN)cc2)CC(C)O1 (stereo unspecified)
- inhibition: 59.5%

Compound: CC(=O)/C(C=Nc1cc(C)c(O)c(Cl)c1)=C(\C)O
- inhibition: -27.6% (inactive)

Compound: FC(F)(F)c1ccc2c(c1)Nc1ccccc1S2
- inhibition: 86.9%

Compound: O=[N+]([O-])c1cc(C(F)(F)F)cc([N+](=O)[O-])c1Sc1ncc2ccccn12
- inhibition: -0.1% (inactive)

Compound: COc1ccc(OC(=O)c2ccc3ncccc3c2)cc1
- inhibition: 51.6%

Compound: COc1ccccc1NNC(=O)c1cc(C(C)(C)C)nn1Cc1ccccc1
- inhibition: 92.4%

Compound: ON/C=N/c1nnc(C(F)(F)F)s1
- inhibition: 63.1%

Compound: Cc1cc(Cl)ccc1NC(=S)NNC(=S)Nc1ccc(F)cc1
- inhibition: 89%

Compound: Nc1nc(NCc2ccccc2OC(F)(F)F)n[nH]1
- inhibition: 78.4%

Compound: CSC1=NS(=O)(=O)c2c(C)nn(C)c2S1
- inhibition: 33.3% (inactive)

Compound: COc1cccc(C(=O)CSc2nsc(SCC(=O)c3cccc(OC)c3)c2C#N)c1
- inhibition: 44.1% (inactive)

Compound: Cc1ccccc1C(=O)Oc1ccc(-c2csnn2)cc1
- inhibition: 54.9%

Compound: COC(=O)C1=C(Nc2ccc(O)cc2)CSC1
- inhibition: 63.7%

Compound: COc1cccc(NC(=S)NNC(=S)NC2CC3CCC2C3)c1 (stereo unspecified)
- inhibition: 78.9%

Compound: O=C(Nc1ccc(Cl)cc1)Oc1ccccc1N1CCSCC1
- inhibition: 56.4%

Compound: COc1ccc(OC)c(S(=O)(=O)c2ccc([N+](=O)[O-])cc2Cl)c1
- inhibition: 43.9% (inactive)

Compound: O=C(NNc1c([N+](=O)[O-])cc(C(F)(F)F)cc1[N+](=O)[O-])c1ccccc1-n1cccc1
- inhibition: 78%

Compound: CCC1=Nc2cccc3cccc(c23)N1
- inhibition: 14% (inactive)

Compound: CCN(CC)c1ccc(N=C2C=CC(=O)c3ccccc32)c(C)c1
- inhibition: 23.7% (inactive)

Compound: Cc1ccc(NCN2C(=O)c3ccc([N+](=O)[O-])cc3C2=O)cc1
- inhibition: 17.8% (inactive)

Compound: O=C(Nc1ccc(N2CCCCC2)cc1)Nc1ccccc1OC(F)(F)F
- inhibition: 73.9%

Compound: Nc1nc(Nc2ccccc2)n[nH]1
- inhibition: 73.6%

Compound: O=C(Nc1ccc(Cl)cc1Cl)c1cc([N+](=O)[O-])cc2c1-c1ccc([N+](=O)[O-])cc1C2=O
- inhibition: -22.8% (inactive)

Compound: CCOc1ccccc1Nc1n[nH]c(=S)s1
- inhibition: 81.5%

Compound: CCn1c(-c2cc(-c3ccccc3)sc2N)n[nH]c1=S
- inhibition: -5.1% (inactive)

Compound: CC1=CC(=O)C(CCC2=CC(=O)C(C)=CC2=O)=CC1=O
- inhibition: 10.4% (inactive)

Compound: O=c1c(Cl)c2oc3ccccc3nc-2c2ccccc12
- inhibition: 56.3%

Compound: COc1cc2ncnc(NNC(=O)c3cccs3)c2cc1OC
- inhibition: 70.5%

Compound: O=C(O)/C(=N/Nc1ccccc1O)c1ccccc1
- inhibition: 62.5%

Compound: O=c1[nH][nH]c2cccc(F)c12
- inhibition: 9.8% (inactive)

Compound: COc1ccc2c(c1)CCCN2Cc1c[nH]c2ccccc12
- inhibition: 26.5% (inactive)

Compound: N#Cc1c(N)sc2c1CCc1ccccc1-2
- inhibition: 103%

Compound: c1ccc2c(c1)NC(c1ccc3c(c1)OCO3)O2 (stereo unspecified)
- inhibition: -39.8% (inactive)

Compound: S=c1[nH]cc(-c2ccc(Br)cc2)[nH]1
- inhibition: 70.8%

Compound: CCS(=O)(=O)c1ccc(O)c(NC(=O)c2ccccc2C(=O)O)c1
- inhibition: -41.4% (inactive)

Compound: COCCCNC(=S)NNC(=S)Nc1ccccc1
- inhibition: 70.1%

Compound: Cc1cc(C)cc(NC(=O)Nc2ccc(N3CCCCC3)cc2)c1
- inhibition: 74.4%

Compound: CN(C)c1ccc(NC(=O)Nc2ccc(OCc3ccccc3)cc2)cc1
- inhibition: 90.2%

Compound: CN(NC=C(C#N)C#N)c1ccccc1[N+](=O)[O-]
- inhibition: 100%

Compound: CCN(CC)c1ccc(NC(=O)C2CCCCC2)c(N(CC)CC)n1
- inhibition: 37% (inactive)

Compound: CCOC(=O)C1=C(Nc2ccc(OC(C)=O)cc2)C(=O)N(C(C)(C)C)C1
- inhibition: 72.9%

Compound: CCOC(=O)c1nsc(/C(C)=N/Nc2ccccc2)c1N
- inhibition: 16% (inactive)

Compound: O=C(Oc1ccccc1N1CCCCC1)c1ccco1
- inhibition: 95%

Compound: COc1cccc(NC(=S)NNc2ccc([N+](=O)[O-])cc2)c1
- inhibition: 89.2%

Compound: Cc1cc(S(=O)(=O)NNc2ncnc3c2cnn3C)c(C)cc1Cl
- inhibition: 102%

Compound: CC(=O)c1ccc(NCN2C(=O)/C(=C\N(C)C)NC2=S)cc1
- inhibition: 59.2%

Compound: Nc1nc(NCc2c(Cl)cccc2Oc2ccccc2)n[nH]1
- inhibition: 74.1%

Compound: O=C(Oc1cccc2[nH]ccc12)c1ccc(C(F)(F)F)cc1
- inhibition: 30.4% (inactive)

Compound: O=C(Oc1ccccc1N1CCOCC1)c1cccnc1Oc1ccccc1
- inhibition: 71.9%

Compound: COc1cc2ncnc(NNS(=O)(=O)c3cc(C)c(Cl)cc3C)c2cc1OC
- inhibition: 93%

Compound: CC(C)(C)c1cc2nc(C(F)(F)F)cc(NNC(=O)Nc3ccc(OC(F)(F)F)cc3)n2n1
- inhibition: 11.4% (inactive)

Compound: S=C(NNc1nccc(-c2cccnc2)n1)Nc1ccccc1
- inhibition: 88.4%

Compound: COc1ccc(N(C)CC(=O)O)c(C(=O)O)c1
- inhibition: 75%

Compound: Nc1nc(NCc2ccccn2)n[nH]1
- inhibition: 78.6%

Compound: COc1ccc(C(=O)NNc2c([N+](=O)[O-])cc(C(F)(F)F)cc2[N+](=O)[O-])cc1
- inhibition: 88.1%

Compound: c1ccc2c(c1)Nc1nc3ccccc3nc1N2
- inhibition: 79.7%

Compound: O=[N+]([O-])c1cc(C(F)(F)F)ccc1Oc1ccc(-c2nnco2)cc1
- inhibition: 58.8%

Compound: O=C(NNc1c([N+](=O)[O-])cc(C(F)(F)F)cc1[N+](=O)[O-])c1ccco1
- inhibition: 92.8%

Compound: CN(C)c1ccc(NC(=O)Nc2cccs2)cc1
- inhibition: 48.3% (inactive)

Compound: COc1ccc(Cl)cc1NC(=O)Nc1ccc(N(C)C)cc1
- inhibition: 88.8%

Compound: Cc1cc(S(=O)(=O)NNc2ncnc3cc(C(C)(C)C)sc23)c(C)cc1Cl
- inhibition: 71%

Compound: COC(=O)c1sccc1-c1ccc(CN2CCCc3cc(OC)ccc32)o1
- inhibition: 74.1%
